Measurements: ChEMBL document CHEMBL4387708, “Enhancement of Benzothiazoles as Pteridine Reductase-1 Inhibitors for the Treatment of Trypanosomatidic Infections” (J Med Chem, 2019)

Assays:
[1] = biological target: T1, Pteridine reductase 1 (Leishmania major) (UniProt Q01782); experiment: Inhibition of Leishmania major pteridine reductase 1 at 50 uM using di-hydrobiopterine as substrate in presence of NADPH relative to control
T1 sequence (whole entry): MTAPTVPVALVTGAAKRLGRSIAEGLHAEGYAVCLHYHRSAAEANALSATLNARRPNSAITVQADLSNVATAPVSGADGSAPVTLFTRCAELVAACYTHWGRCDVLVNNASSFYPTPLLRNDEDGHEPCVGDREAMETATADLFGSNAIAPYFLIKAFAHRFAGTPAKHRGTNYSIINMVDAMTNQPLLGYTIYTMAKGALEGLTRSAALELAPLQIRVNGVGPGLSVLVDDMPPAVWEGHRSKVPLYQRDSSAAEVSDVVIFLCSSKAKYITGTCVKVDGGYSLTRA
Method in brief: (§1)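 Photometric PTR1 assay with NADPH and dihydrobiopterin substrate. H₄B formation is coupled non-enzymatically to cytochrome c reduction, read as signal increase at 550 nm.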

[2] = Selectivity index ratio of NOAEL for human THP1 cells to EC50 for growth inhibition of Trypanosoma brucei bloodstream forms; format: toxicity; settings: read-out: Selectivity Index
hERG = experiment: Selectivity index ratio of IC50 for human ERG to EC50 for growth inhibition of Trypanosoma brucei bloodstream forms; format: toxicity; settings: read-out: Ratio IC50/EC50
[3] = Half-life in BALB/c mouse at 20 mg/kg, po co-formulated with hydroxypropyl-beta-cyclodextrin by LC-MS analysis; format: ADME, organism-based; settings: in vivo
Method in brief: (§2)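 Snapshot PK in healthy BALB/c mice. Free compound given in 8% DMSO at 1 mg/kg IV or 20 mg/kg per os; for the formulated arm it was solubilized with hydroxypropyl-β-cyclodextrin (50%) and given at 20 mg/kg per os. Plasma levels were quantified by LC-MS on a C18 column with triple-quadrupole ESI detection in positive ion mode.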

[4] = AUC in BALB/c mouse at 1 mg/kg, iv by LC-MS analysis; format: ADME, organism-based; settings: in vivo; method in brief: as §2
Trypanosoma cruzi = experiment: Growth inhibition of trypomastigote form of Trypanosoma cruzi Y infected in human U2OS cells at 50 uM measured after 72 hrs by DRAQ5 DNA dye based confocal microscopic analysis relative to control; format: organism-based; settings: Trypanosoma cruzi, Y, U2OS, read-out: GI
Trypanosoma brucei [5] = experiment: Growth inhibition of Trypanosoma brucei bloodstream forms measured after 72 hrs by resazurin-based fluorescence assay; format: organism-based
Method in brief: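 Mid-log bloodstream-form T. brucei were seeded at a final 5 x 10^3/mL in supplemented HMI-9 with serial compound dilutions. Cultures ran 72 h at 37 °C, 5% CO₂, then 4 h more after resazurin. Fluorescence was read at ex 540/em 620 nm, and EC₅₀ was fitted by non-linear regression.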

[6] = Selectivity index ratio of GI50 for human U2OS cells to EC50 for growth inhibition of Trypanosoma brucei bloodstream forms; format: toxicity; settings: read-out: Ratio GI50/EC50
[7] = Ratio of Cmax BALB/c mouse at 20 mg/kg, po co-formulated with hydroxypropyl-beta-cyclodextrin to EC50 for Trypanosoma brucei bloodstream forms; format: ADME, organism-based; settings: in vivo
Cytochrome P450 2C9 = Cytochrome P450 2C9 (Homo sapiens, UniProt P11712); experiment: Inhibition of human CYP2C9 expressed in baculovirus infected insect cells using beetle D-luciferin as substrate preincubated for 30 mins followed by NADPH addition and measured after 30 mins by CYP450-Glo assay
Cytochrome P450 2C9, sequence (P11712 whole entry): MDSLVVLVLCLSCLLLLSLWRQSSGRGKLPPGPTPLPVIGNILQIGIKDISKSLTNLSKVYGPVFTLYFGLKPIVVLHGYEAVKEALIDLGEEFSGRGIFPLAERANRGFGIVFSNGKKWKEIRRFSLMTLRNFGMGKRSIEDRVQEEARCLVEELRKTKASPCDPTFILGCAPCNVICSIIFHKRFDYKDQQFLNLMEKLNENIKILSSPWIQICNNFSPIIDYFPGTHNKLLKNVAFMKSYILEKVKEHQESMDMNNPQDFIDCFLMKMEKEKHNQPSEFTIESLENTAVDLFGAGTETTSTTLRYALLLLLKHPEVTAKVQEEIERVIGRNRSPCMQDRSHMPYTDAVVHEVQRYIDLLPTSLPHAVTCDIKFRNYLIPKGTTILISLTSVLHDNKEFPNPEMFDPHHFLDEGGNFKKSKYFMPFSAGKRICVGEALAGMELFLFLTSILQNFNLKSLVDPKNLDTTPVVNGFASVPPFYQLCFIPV

CYP3A4 = experiment: Selectivity index ratio of IC50 for CYP3A4 (unknown origin) to EC50 for growth inhibition of Trypanosoma brucei bloodstream forms; format: toxicity; settings: read-out: Ratio IC50/EC50
Leishmania infantum = experiment: Growth inhibition of luciferase expressing Leishmania infantum axenic amastigotes infected in human THP1 cells at 10 uM measured after 72 hrs by steady-glo luminescence assay relative to control; format: organism-based; settings: leishmania infantum, 72 h, 10 µM
[8] = Cytotoxicity against human THP1 cells after 72 hrs by MTT assay; format: cell-based, THP-1; settings: read-out: NOAEL
[9] = Clearance in BALB/c mouse at 20 mg/kg, po by LC-MS analysis; format: ADME, organism-based; settings: in vivo; method in brief: as §2
[10] = Cmax in BALB/c mouse at 20 mg/kg, po by LC-MS analysis; format: ADME, organism-based; set-up: dose 20 mg/kg, route oral; settings: in vivo; method in brief: as §2
[11] = Mitochondrial toxicity in human 786-O cells measured after 6 hrs by MitoTracker Red chloromethyl-X-rosamine based assay; format: cell-based, 786-0
[12] = Selectivity index ratio of GI50 for human A549 cells to EC50 for growth inhibition of Trypanosoma brucei bloodstream forms; format: toxicity; settings: read-out: Ratio GI50/EC50
CYP1A2 = experiment: Selectivity index ratio of IC50 for CYP1A2 (unknown origin) to EC50 for growth inhibition of Trypanosoma brucei bloodstream forms; format: toxicity; settings: read-out: Ratio IC50/EC50
[13] = Thermodynamic solubility of the compound in phosphate buffered saline/10%DMSO after 24 hrs by spectrophotometric method; format: physicochemical; settings: read-out: Therm_solubility
Method in brief: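 Over-saturated suspensions (theoretical maximum 100 µg/mL) in water, PBS, PBS + 10% DMSO or PBS + 50% DMSO were stirred at 1200 rpm for 24 h at 25 °C. They were filtered at 0.2 µm and diluted 1:1 with ACN. Concentration was quantified by UV using a molar extinction coefficient determined at 340 nm.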

CYP2C9 = experiment: Selectivity index ratio of IC50 for CYP2C9 (unknown origin) to EC50 for growth inhibition of Trypanosoma brucei bloodstream forms; format: toxicity; settings: read-out: Ratio IC50/EC50
Trypanosoma brucei [14] = experiment: Inhibition of N-terminal His-tagged Trypanosoma brucei pteridine reductase 1 at 50 uM using di-hydrobiopterine as substrate measured at 1 min interval for 50 mins in presence of NADPH relative to control; method in brief: as §1
Trypanosoma brucei [15] = experiment: Inhibition of PTR1 in Trypanosoma brucei bloodstream forms assessed as potentiation of methotrexate-induced parasitic cell growth inhibition at 10 uM measured after 72 hrs by resazurin-based fluorescence assay (reference value: 19 +/- 6%)
Method in brief: (§3)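 Bloodstream-form T. brucei resazurin assay: 72 h at 37 °C, 5% CO₂, then fluorescence at ex 540/em 620 nm. Benzothiazole was tested at 10 μM alone and with 4 μM methotrexate. The index is the combination's activity divided by the sum of the activities of 10 μM benzothiazole and 4 μM methotrexate given separately.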

Cytochrome P450 3A4 = Cytochrome P450 3A4 (Homo sapiens, UniProt P08684); experiment: Inhibition of human CYP3A4 expressed in baculovirus infected insect cells using beetle D-luciferin as substrate preincubated for 30 mins followed by NADPH addition and measured after 30 mins by CYP450-Glo assay
Cytochrome P450 3A4, sequence (P08684 whole entry): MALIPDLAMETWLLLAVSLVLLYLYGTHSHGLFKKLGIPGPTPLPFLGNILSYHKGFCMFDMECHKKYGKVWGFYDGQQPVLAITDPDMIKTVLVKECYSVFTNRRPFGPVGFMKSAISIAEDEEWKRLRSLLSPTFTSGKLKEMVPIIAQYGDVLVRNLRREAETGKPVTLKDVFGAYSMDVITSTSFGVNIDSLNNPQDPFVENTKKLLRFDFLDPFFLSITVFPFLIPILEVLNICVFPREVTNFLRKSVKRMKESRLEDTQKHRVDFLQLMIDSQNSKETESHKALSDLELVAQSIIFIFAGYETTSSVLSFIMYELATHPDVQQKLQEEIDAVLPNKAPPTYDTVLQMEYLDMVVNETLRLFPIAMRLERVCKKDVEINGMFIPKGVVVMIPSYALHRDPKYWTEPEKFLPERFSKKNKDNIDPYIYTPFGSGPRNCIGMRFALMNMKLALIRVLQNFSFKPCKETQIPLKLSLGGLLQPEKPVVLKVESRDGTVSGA

CYP2C19 = experiment: Selectivity index ratio of IC50 for CYP2C19 (unknown origin) to EC50 for growth inhibition of Trypanosoma brucei bloodstream forms; format: toxicity; settings: read-out: Ratio IC50/EC50
Trypanosoma brucei [16] = experiment: Growth inhibition of Trypanosoma brucei bloodstream forms at 10 uM measured after 72 hrs by resazurin-based fluorescence assay relative to control; format: organism-based; settings: Trypanosoma brucei, read-out: GI
[17] = Clearance in BALB/c mouse at 20 mg/kg, po co-formulated with hydroxypropyl-beta-cyclodextrin by LC-MS analysis; format: ADME, organism-based; settings: in vivo; method in brief: as §2
[18] = Half-life in BALB/c mouse at 20 mg/kg, po by LC-MS analysis; format: ADME, organism-based; settings: in vivo; method in brief: as §2
Trypanosoma brucei [19] = experiment: Inhibition of PTR1 in Trypanosoma brucei bloodstream forms assessed as potentiation of methotrexate-induced parasitic cell growth inhibition by measuring potentiation index at 10 uM measured after 72 hrs by resazurin-based fluorescence assay relative to control (methotrexate); format: functional; method in brief: as §3

inhibition [1]: > 60%
half-life [3]: 34.8 h
AUC [4]: 1057 ng·h/mL
EC50 (Trypanosoma brucei [5]): 7 µM
Ratio [7]: 1.9
IC50 (Cytochrome P450 2C9): > 25 µM
CL/F [9]: 68 mL/min/kg
Cmax [10]: 826 ng/mL
solubility thermodynamic at 24 h [13]: > 100 µg/mL
inhibition (Trypanosoma brucei [14]): > 60%
growth inhibition (GI) (Trypanosoma brucei [15]): 30%
IC50 (Cytochrome P450 3A4): > 25 µM
CL/F [17]: 41 mL/min/kg
half-life [18]: 43.5 h
Structure (SMILES): Nc1nc2ccc(C(=O)NCc3ccccc3)cc2s1
selectivity ratio [2]: > 10
selectivity ratio (hERG): > 10
inhibition at 50 µM (Trypanosoma cruzi): 51.3%
selectivity ratio [6]: > 10
selectivity ratio (CYP3A4): > 10
growth inhibition (GI) (Leishmania infantum): Non-Toxic
MNTC at 72 h [8]: > 25 µM
IC50 at 6 h [11]: > 25 µM
selectivity ratio [12]: > 10
selectivity ratio (CYP1A2): > 10
selectivity ratio (CYP2C9): > 10
selectivity ratio (CYP2C19): > 10
inhibition at 10 µM (Trypanosoma brucei [16]): > 60%
Ratio (Trypanosoma brucei [19]): 1.6
